Results: the EternaBench riboswitch data

Tested on: MS2 coat protein
Assay: apparent Kd, MS2 coat protein; higher = weaker binding; RNA-MaP array; FMN 200 µM where present
Summary of the method: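 On Illumina sequencing-chip clusters, designs were transcribed by stalled E. coli RNA polymerase and titrated with SNAP-549-labelled MS2 coat protein (0.7 or 1.5 nM, doubling to 3 µM), without and then with constant ligand, in 100 mM Tris-HCl pH 7.5, 80 mM KCl, 4 mM MgCl2, BSA, DTT, yeast tRNA and Tween-20. Apparent Kd is the median of filtered per-cluster curve fits to green signal normalised to red-channel RNA signal and control-cluster median Fmax.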

[1] = designed as: OFF switch for flavin mononucleotide, no ligand
[2] = ligand present: flavin mononucleotide, designed as: OFF switch for flavin mononucleotide
[3] = designed as: ON switch for flavin mononucleotide, no ligand
[4] = ligand present: flavin mononucleotide, designed as: ON switch for flavin mononucleotide

Row | Sequence | apparent Kd [1] | apparent Kd [2] | apparent Kd [3] | apparent Kd [4]
1 | UUUUUACAUGAGGAUCACCCAUGUGAGGAUAUGGAUUCGCUGGCCGUAGCCAGUGGAUCCAGAAGGCGCAUGAU | 82.7 nM | 280 nM | – | –
2 | GGACGUCACAUCUACAUGAGGAUCACCCAUGUCUCUUGAUAUGAGGAUAUGUAUACGAAUCGUUUAUAGAAGGCAUGGACGUCC | – | – | 286 nM | 312 nM
3 | AUUAUGUAAGGAUAUCUUACAUGUGACUUCGGUCACUGUUAAGAGAAGGUACAUGAGGAUCACCCAUGUAGAAC | 18.7 nM | 28.7 nM | – | –
4 | CGCAACAUACAGAAGGAGUAAAUUAGAAGUGUACUAGGAUAUGUUUACAUGAGGAUCACCCAUGUCGAUUGGGUUUUAGUUGCG | 489 nM | 251 nM | – | –
5 | CUCUUGUGAGGAUAUCAGUAGUAAAAAAAUAAAAUUACUACUGAGAAGGCACAUGAGGAUCACCCAUGUGACUU | 26.2 nM | 30.5 nM | – | –
6 | AUAAAACAUGAGGAUCACCCAUGUCAACAAAGUCGAGGAUAUGGGCAAUUAAAAUAAGAACCAGAAGGCGAAUAAU | – | – | 172 nM | 39.8 nM
7 | UGUUGUAUUACAGGAUAUCUAUGAUUUUUAUUUAGAGAAGGGUAUUCACAUGAGGAUCACCCAUGUAUAUACGAGGAAGUUGUG | – | – | 46.1 nM | 51.7 nM
8 | GUACAUACAAAGUUACAUGAGGAUCACCCAUGUUUAUUGGGAAGAAGGGUAACAUUAUUAGAUGUAUAGGAUAUUUCACAAUUG | – | – | 511 nM | 316 nM
9 | AAGUCAGCAGGAUAUGCGAUGUUGUGCUAGAUAGCGGGACCACAUGAGGAUCACCCAUGUAGAAGGGCUGGCUA | 34 nM | 22.5 nM | – | –
10 | AAGUAGGGAGGAUAUACAUAGAUACAGAUUCAUGUGGAACUACAUGAGGAUCACCCAUGUAGAAGGCCCUAAUA | 27.2 nM | 102 nM | – | –
11 | GUCAGCUCUUGAGGAUAUACAACACUGCUUCGGCAGUGUAUUAAGAUCACAUGAGGAUCACCCAUGUAGAAGGCACGAGCUGAU | 13.2 nM | 170 nM | – | –
12 | UCUGCCGCCGUGAGGAUAUGCCCAAAGAAAAGCGGGCAGAAGGCACAUGAGGAUCACCCAUGUCCCGCGGUUUU | 18 nM | 38.4 nM | – | –
13 | UACGGACAUGAGGAUCACCCAUGUGAGGAUAUCGGUACCGAUAGCAUAAUAUAAUCGGCGAGAAGGCACAGCGU | 32.7 nM | 42.8 nM | – | –
14 | UGGUACUAGGGAGGAUAUGGGAAGAUACAUGAGGAUCACCCAUGUUUAAGAGUGCCGAGAGGCAACUAGAAGGCCCUAGUACCU | – | – | 1030 nM | 83 nM
15 | UGUCGGAGAAGAGGAUAUUACAUGAGGAUCACCCAUGUAUGAACCAAUAGCUGGAAACAGCAAUGUAAGAAGGCUGCUCCGACA | 5.32 nM | 23.1 nM | – | –
16 | ACAUGAGGAUCACCCAUGUGAUGAUCUUCCAUGUCAUAUUUCAGAAGGCUCGCAUGUUUGAUGAGAGAGGAUAUGGAAUAUGCG | 790 nM | 368 nM | – | –
17 | GUUGUGUAUGUAGGAUAUGCGAAGCAAAGCUUCGCAGAAGGACAUGAGGAUCACCCAUGUAUUGCGGUCUGCGUUCAGAUCGCU | 43.5 nM | 181 nM | – | –
18 | ACUCGCGGAGAGAAGGGAUUUGUACAUGAGGAUCACCCAUGUCGCACGGUCAGGAUAUCUUCGUCAGGUACAACAUACGUCCCG | – | – | 16.8 nM | 6.99 nM
19 | AUCAAUCGUGUAGGAUAUGCGUGGCGAAGCUAUGCAGAAGGACAUGAGGAUCACCCAUGUCUUUCUGUCUGUGUACAGACAGGA | 20.4 nM | 71.5 nM | – | –
20 | AAAAGACAUGAGGAUCACCCAUGUUAGGAUAUCGUGCAGAAAAAAAAAAAAAACUGCACGAGAAGGAACAAGGA | 73.5 nM | 88.5 nM | – | –
21 | AUCCUACAUGAGGAUCACCCAUGUCAGGAUAUCCAAGAAAUGUGGCCGUAUCGGCCACGGAGAAGGGACGGGUG | 40 nM | 60.8 nM | – | –
22 | GGUCGUCCCAUUAACAUGAGGAUCACCCAUGUCAAAAGACAUGAGGAUAUGGUACCUAAUUGGUACCAGAAGGCAUGGACGACC | – | – | 1210 nM | 115 nM
23 | ACAUGAGGAUCACCCAUGUUGAAUUAGGAUAUUUGACUGCACAUGAGGUUCUCCCAUGUUCUACCGGAGAAGGGAUUAAUAAUU | – | – | 549 nM | 240 nM
24 | AGAUACAACCAGAAGGACAUGAGGAUCACCCAUGUAGGAUAUGGGUUACACGUUCCUGUGAAUUGUAACGACGCUACGUAGAGU | – | – | 178 nM | 15 nM

Row | Sequence | apparent Kd [1] | apparent Kd [2] | apparent Kd [3] | apparent Kd [4]
25 | AUCAGCGCGUCAGGAUAUACGUCACUGCGUCAGCAGUGUGGUAAGAUCACAUGAGGAUCACCCAUGUAGAAGGGACGAGCUGAU | 12.8 nM | 307 nM | – | –
26 | GCGAGUAAAGCAGGAUAUCUAUUGUCUCUGUAACAUGAGGAUCACCCAUGUAGAGAAGGGCUUAGUCAUACAAUUCGAACUCGC | 7.86 nM | 7.32 nM | – | –
27 | AAGUCUGGACGAGGAUAUCAGCUGUAUCUGGCGUCAACAUGAGGAUCACCCAUGUUGCUAUAGGGUGAGAAGGCGUUUGGGCAA | – | – | 84.9 nM | 19.9 nM
28 | UGUCGGAGCAGAGGAUAUUACAUGAGGAUCACCCAUGUAUGAACCAAUAGCUGGAAACAGCAGUGUAAGAAGGCUGCUCCGACA | 12.5 nM | 143 nM | – | –
29 | AAGUGUGCCUAGGAUAUGUUCGGCCAAGGUCAUACAGAAGGAGGCACAUGAGGAUCACCCAUGUAGUGUCCUAC | 73.2 nM | 43.1 nM | – | –
30 | GGAGGACGAAACAUGAGGAUCACCCAUGUGUUAUAAUUAAUAUAGGAUAUGUUUAUACUUUUUGGGCAGAAGGAUGAUAAUGCC | – | – | 19.6 nM | 16.1 nM
31 | UUUUUAUAAUAGAAGGAGGACUUCAUGAGGAUCACCCAUGUGUUAGUACUUAGGAUAUGUAAUAACAUGAGGAUCACCCAUGUC | – | – | 45.3 nM | 45.7 nM
32 | GGUGCGCCAAGCCUUAAGACCGAACAUGAGGAUCACCCAUGUGAGGAUAUGACAGACGAAAGAAGUCAGAAGGCAUAAGGGUGG | 7.12 nM | 10.1 nM | – | –
33 | CAGGACAGGAAACGGAGCGGCCAACAUGAGGAUCACCCAUGUAAGGAUAUGCCUACUAAAAGUAGGCAGAAGGUACAGAAGGCA | 29.9 nM | 73.1 nM | – | –
34 | CGAUAUUAUGCAGGAUAUCUCCCUUGAAUGAGGAGAGAAGGGCAUAGGGAGACAUAAGCCUUAUUACAUGAGGAUCACCCAUGU | 9.67 nM | 8.35 nM | – | –
35 | UGGUACUAGGGAGGAUAUGGGAAGAUACAUGAGGAUCACCCAUGUUUAAGAAUGCCGAGAGGCAAGUAGAAGGCCCUAGUACCU | – | – | 781 nM | 97.5 nM
36 | CUCACAAGAGGAUAUUAAUAGCUUAACAUGAGGAUCACCCAUGUCCUUUUCUCGGGAUUUUGAGAAGGCUUGUGUG | 341 nM | 189 nM | – | –
37 | UUUCCGCGAGGAUAUGCGGGCUGUGCUUUUCAUUUCUUACCACAUGAGGAUCACCCAUGUAGAAGGUGCUUCUU | 154 nM | 136 nM | – | –
38 | AAUUUGUGAAAAUUACAUGAGGAUCACCCAUGUUAGGGAAUGCAGGAUAUGUGGUUUAUUAUUUUACAGAAGGGCAAUAAUUUU | – | – | 95.9 nM | 53.6 nM
39 | UUUACGAAAGUCGAACGAUGUAGCAGAAGGACAUGAGGAUCACCCAUGUCAGCUGUAACAGCCAUGUAGGAUAUGCUACAUAAA | 5.78 nM | 5.92 nM | – | –
40 | UCGGCGCGAGGAUAUGCGGCUGGUGCUUCGGGCCCUCGCGUACAUGAGGAUCACCCAUGUAGAAGGCGCGCCGC | 32.2 nM | 38.6 nM | – | –
41 | ACCAUUUACUAAUCCUCUAUACAUGAGGAUCACCCAUGUUUUGAGGAUAUCAGCGUGAAACACGCUGAGAAGGCAAAACAUUCG | 73.5 nM | 104 nM | – | –
42 | GGACAUUUACAGAAGGGCAAGCUCGAAAGCGGAGAACGCGAACGAGCUUGCAGGAUAUGUUGAACAUGAGGAUCACCCAUGUCU | – | – | – | 7.08 nM
43 | CCAAGCUGUGUGAGGAUAUGCUGAACCUUGGUUCAGCAGAAGGCACAUGAGGAUCACCCAUGUGAAAAGCUUGG | 16.2 nM | 56 nM | – | –
44 | UUAUGUCGCGUAGGAUAUCACUAGAGUUGUAAUUUAAUUGUAAUUUCGAUGUGAGAAGGACGUACACAUGAGGAUCACCCAUGU | 19.5 nM | 16.3 nM | – | –
45 | GAGGUGUUAGGAUAUCGGAGAUGGAGACCGACGGGAUGAGCCGAGAAGGAACAUGAGGAUCACCCAUGUAGGUG | 461 nM | 283 nM | – | –
46 | GGAGCAACAUGAGGAUCACCCAUGUAGGAUAUCGCUAUUGUAAUCAUGAAACAUGAUUACAAUAGCGAGAAGGACAUAUGCUCC | 6.02 nM | 9.16 nM | – | –
47 | UGCUGGCGAGGAUAUGCUCGGGAUGCUAGUCGCGCGGUUGCACAUGAGGAUCACCCAUGUAGAAGGUGUCUGUG | 170 nM | 169 nM | – | –
48 | CCAUCAGCGGGCGUAUCGGUUGGACAUGAGGAUCACCCAUGUAGAAGGACAGGAGUAUUUCGGCUGUAGGAUAUACAUUUGGUG | 22.5 nM | 52.7 nM | – | –
